Results on 74 sequences are retold here after the array DNA melting data of Ke et al. (doi:10.1101/2024.01.08.574731).

Series [1] is described as follows: folding enthalpy; higher = less favourable; fluorescence melt of hairpins on a sequencing array, two-state fit. As to conditions: sodium 0.088 M. The method, boiled down:
(§1)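 In 50 mM Na-HEPES pH 8.0 containing 25 mM NaCl, hairpins from the library on a sequenced MiSeq flow cell were imaged for Cy3 fluorescence at 2.5 °C steps up to 60 °C, with Cy3 and quencher oligos annealed. After normalisation to pre-quench Cy3 and to control constructs, two-state fits with bootstrapping gave melting temperature and folding enthalpy. Four replicates were combined by inverse-variance weighting, and fitted temperatures were shifted up by 9.35 °C to match UV melts.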

Series [2] can be described thus: melting temperature; fluorescence melt of hairpins on a sequencing array, two-state fit, raised by 9.35 °C to match UV melts. As to conditions: sodium 0.088 M. The essentials: as §1

CGGAGGCGGAAACGCCCG (((..(((....)))))): the folding enthalpy in series [1] was -11.7 kcal/mol. Also, the Tm in series [2] is 54.7 °C.
The matching figures for CGGATCGGAAACGACCG (((.(((....)))))): -28.2 kcal/mol and 49.8 °C.
The matching figures for CGGCACGGAAACGTCCG (((.(((....)))))): -21.8 kcal/mol and 47.9 °C.
The matching figures for CGGCATCGGAAACGACCG (((..(((....)))))): -16.6 kcal/mol and 34.4 °C.
Turning to CGGCCCCGGAAACGGCCG (((..(((....)))))), in series [1], the folding enthalpy is -31.9 kcal/mol. In series [2], the Tm is 54.4 °C.
On to CGGCCCGGAAACGGACCG (((.(((....))).))), for which the folding enthalpy in series [1] is -37.7 kcal/mol. Moreover, in series [2], the Tm came out at 57.6 °C.
The matching figures for CGGCCGGAAACGGAACCG ((((((....)))..))): -26.2 kcal/mol and 46 °C.
The matching figures for CGGCCGGAAACGGACCG ((((((....))).))): -25 kcal/mol and 54.6 °C.
In the case of CGGCCGGAAACGGCACCG ((((((....)))..))), in series [1], the folding enthalpy was -8.06 kcal/mol. The Tm in series [2] turned out to be 34.5 °C.
Regarding CGGCCGGAAACGGCGCCG ((((((....)))..))), the folding enthalpy in series [1] is -8.21 kcal/mol. For the same sequence, in series [2], the Tm came out at 39.2 °C.
With CGGCCGGAAACGGTGCCG ((((((....)))..))), the folding enthalpy in series [1] is -35.8 kcal/mol. In addition, in series [2], the Tm is 51.9 °C.
For the sequence CGGCGCGGAAACGCCCG (((.(((....)))))), in series [1], the folding enthalpy is -16.7 kcal/mol. The Tm in series [2] came out at 56.5 °C.
Taken in the same sequence, the figures for CGGCGTCGGAAACGACCG (((..(((....)))))) were -13.8 kcal/mol and 47.4 °C.
Taken in the same sequence, the figures for CGGCTCGGAAACGATCCG (((.(((....))).))) were -44.5 kcal/mol and 49.2 °C.
Take CGGGACCGGAAACGGCCG (((..(((....)))))): in series [1], the folding enthalpy is -16.1 kcal/mol. For the same sequence, the Tm in series [2] was determined as 48.5 °C.
The matching figures for CGGGATCGGAAACGACCG (((..(((....)))))): -22.6 kcal/mol and 40 °C.
The matching figures for CGGGCCCGGAAACGGCCG (((..(((....)))))): -13.3 kcal/mol and 50.3 °C.
The matching figures for CGGGCGGAAACGCAACCG ((((((....)))..))): -23.9 kcal/mol and 49.7 °C.
On to CGGGCGGAAACGCACCG ((((((....))).))), for which the folding enthalpy in series [1] was -16.9 kcal/mol. In series [2], the Tm came to 60.4 °C.
The matching figures for CGGGCGGAAACGCGTCCG ((((((....)))..))): -23.9 kcal/mol and 53 °C.
Turning to CGGGTGAAAACCCG (((((....))))), in series [1], the folding enthalpy is -28.9 kcal/mol. For the same sequence, in series [2], the Tm amounted to 68.6 °C.
Turning to CGGTACGGAAACGTCCCG (((.(((....))).))), in series [1], the folding enthalpy was -25 kcal/mol. Further, the Tm in series [2] was 46.6 °C.
On to CGGTACGGAAACGTCCG (((.(((....)))))), for which the folding enthalpy in series [1] is -20.9 kcal/mol. Further, the Tm in series [2] stood at 47.7 °C.
In the case of CGGTACGGAAACGTGCCG (((.(((....))).))), the folding enthalpy in series [1] is -37.5 kcal/mol. In addition, the Tm in series [2] was 59.8 °C.
Regarding CGGTCGGAAACGACTCCG ((((((....)))..))), the folding enthalpy in series [1] is -13.3 kcal/mol. Further, in series [2], the Tm turned out to be 33.9 °C.
The matching figures for CGGTCGGAAACGATACCG ((((((....)))..))): -26.9 kcal/mol and 41.2 °C.
The matching figures for CGGTCTCGGAAACGACCG (((..(((....)))))): -30 kcal/mol and 46.7 °C.
Taken in the same sequence, the figures for CGGTTCGGAAACGAGCCG (((.(((....))).))) were -50.5 kcal/mol and 58.6 °C.
Turning to CGGTTGAAAAACCG (((((....))))), the folding enthalpy in series [1] is -29.6 kcal/mol. The Tm in series [2] was 56.2 °C.
The matching figures for CGTACCGGAAACGGAACG (((.(((....))).))): -30.7 kcal/mol and 50.7 °C.
Taken in the same sequence, the figures for CGTACGAAAGTACG (((((....))))) were -26.7 kcal/mol and 68.9 °C.
Taken in the same sequence, the figures for CGTACGGAAACGTTAACG ((((((....)))..))) were -16.7 kcal/mol and 37.3 °C.
CGTAGCGGAAACGCACG (((.(((....)))))): in series [1], the folding enthalpy was -22.2 kcal/mol. For the same sequence, the Tm in series [2] was determined as 53.1 °C.
In the case of CGTATGCGGAAACGCACG (((..(((....)))))), the folding enthalpy in series [1] was -9.53 kcal/mol. Also, the Tm in series [2] came to 40.7 °C.
Taken in the same sequence, the figures for CGTCACGGAAACGTACG (((.(((....)))))) were -22.8 kcal/mol and 40 °C.
The matching figures for CGTCAGAAATGACG (((((....))))): -24.5 kcal/mol and 51.6 °C.
The matching figures for CGTCCCCGGAAACGGACG (((..(((....)))))): -21.1 kcal/mol and 42.2 °C.
Turning to CGTCCGCGGAAACGCACG (((..(((....)))))), the folding enthalpy in series [1] is -12 kcal/mol. For the same sequence, the Tm in series [2] came to 33.5 °C.
The matching figures for CGTCCGGAAACGGCAACG ((((((....)))..))): -14.8 kcal/mol and 38.5 °C.
The matching figures for CGTCCGGAAACGGGAACG ((((((....)))..))): -22.5 kcal/mol and 38.9 °C.
Taken in the same sequence, the figures for CGTCGCGGAAACGCAACG (((.(((....))).))) were -28.8 kcal/mol and 50.5 °C.
Turning to CGTCGCGGAAACGCACG (((.(((....)))))), in series [1], the folding enthalpy is -19.4 kcal/mol. Moreover, the Tm in series [2] was 50.5 °C.
The matching figures for CGTCGGAAACGACG (((((....))))): -27.6 kcal/mol and 69.2 °C.
The matching figures for CGTCGTCGGAAACGAACG (((..(((....)))))): -24.9 kcal/mol and 48.8 °C.
Consider CGTCTACGGAAACGTACG (((..(((....)))))), for which the folding enthalpy in series [1] was -11.6 kcal/mol. Also, in series [2], the Tm amounted to 31.5 °C.
For the sequence CGTGACCGGAAACGGACG (((..(((....)))))), the folding enthalpy in series [1] is -15.7 kcal/mol. Also, the Tm in series [2] was 36.2 °C.
As for CGTGACGGAAACGTTACG (((.(((....))).))), the folding enthalpy in series [1] was -29.3 kcal/mol. Further, in series [2], the Tm was 52.2 °C.
As for CGTGCGGAAACGCAAACG ((((((....)))..))), the folding enthalpy in series [1] is -19.9 kcal/mol. For the same sequence, the Tm in series [2] worked out at 45.3 °C.
The matching figures for CGTGCGGAAACGCAACG ((((((....))).))): -27.5 kcal/mol and 53.9 °C.
Regarding CGTGCGGAAACGCGACG ((((((....))).))), in series [1], the folding enthalpy is -23.5 kcal/mol. Further, the Tm in series [2] is 55.1 °C.
The matching figures for CGTGCGGAAACGCTACG ((((((....))).))): -27.6 kcal/mol and 50.6 °C.
The matching figures for CGTGGCGGAAACGCGACG (((.(((....))).))): -35.6 kcal/mol and 57.7 °C.
The matching figures for CGTGGCGGAAACGCTACG (((.(((....))).))): -33.8 kcal/mol and 59.6 °C.
For CGTGGGCGGAAACGCACG (((..(((....)))))), the folding enthalpy in series [1] is -13.4 kcal/mol. Besides, the Tm in series [2] was found to be 53.1 °C.
As for CGTTAACGGAAACGTACG (((..(((....)))))), the folding enthalpy in series [1] was -17.6 kcal/mol. Further, the Tm in series [2] stood at 37 °C.
Taken in the same sequence, the figures for CGTTACGGAAACGTGACG (((.(((....))).))) were -52.2 kcal/mol and 51.5 °C.
For the sequence CGTTCCGGAAACGGACG (((.(((....)))))), in series [1], the folding enthalpy was -30.8 kcal/mol. Moreover, the Tm in series [2] is 49.9 °C.
The matching figures for CGTTCGCGGAAACGCACG (((..(((....)))))): -13.6 kcal/mol and 40.4 °C.
Taken in the same sequence, the figures for CGTTCGGAAACGAGCACG ((((((....)))..))) were -13.2 kcal/mol and 30.7 °C.
Take CGTTCGGAAACGATCACG ((((((....)))..))): the folding enthalpy in series [1] is -13.9 kcal/mol. Further, the Tm in series [2] was 30.9 °C.
The matching figures for CGTTCTCGGAAACGAACG (((..(((....)))))): -19.2 kcal/mol and 35.8 °C.
Taken in the same sequence, the figures for CGTTGCGGAAACGCTACG (((.(((....))).))) were -33.4 kcal/mol and 56 °C.
The matching figures for CGTTTTCGGAAACGAACG (((..(((....)))))): -12.1 kcal/mol and 37 °C.
Consider CTACAGAAATGTAG (((((....))))), for which, in series [1], the folding enthalpy is -13.3 kcal/mol. Also, the Tm in series [2] stood at 36.5 °C.
With CTACGGAAACGTAG (((((....))))), the folding enthalpy in series [1] was -24.9 kcal/mol. Besides, the Tm in series [2] came out at 49.4 °C.
Taken in the same sequence, the figures for CTATCGAAAGATAG (((((....))))) were -21.7 kcal/mol and 47.1 °C.
The matching figures for CTGTGGAAACACAG (((((....))))): -19.7 kcal/mol and 52.1 °C.
Taken in the same sequence, the figures for CTGTTGAAAAACAG (((((....))))) were -23.7 kcal/mol and 42.3 °C.
For the sequence CTTTCGAAAGAAAG (((((....))))), the folding enthalpy in series [1] is -19.3 kcal/mol. Moreover, the Tm in series [2] was 47.3 °C.
Taken in the same sequence, the figures for CTTTGGAAACAAAG (((((....))))) were -22.4 kcal/mol and 37.1 °C.
As to CTTTTGAAAAAAAG (((((....))))), the folding enthalpy in series [1] was -7.85 kcal/mol. Moreover, the Tm in series [2] was found to be 30.1 °C.
The matching figures for GAAAAAGCGAAAGCTTTC (((..(((....)))))): -12.1 kcal/mol and 33.2 °C.
The matching figures for GAAAACCCGAAAGGGTTC (((..(((....)))))): -8.48 kcal/mol and 39.8 °C.
Consider GAAAACGAAAGTTTCTTC ((((((....)))..))), for which the folding enthalpy in series [1] was -35 kcal/mol. For the same sequence, in series [2], the Tm worked out at 46.6 °C.
